Source: PubChem
Compounds with a hit are over-represented: about 1.4% of the library has one in this group of screens.
Lipid droplet – hepatic lipid droplet formation modulation; hit rate 0.4% among 240,000; inhibition, % at 6.5 µM; AML12 mouse hepatocytes, oleate lipid droplets, BODIPY imaging;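 active means lipid droplet intensity inhibited by at least 50%, with more than 500 cells counted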
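Technique: fluorescence imaging, 20x objective, two fields per well / Assay system: AML12 hepatocytes (mouse) / Measure: % inhibition of lipid droplet signal / Doses: 6.5 µM single-point dosing / Incubation: overnight exposure / Reagent: 100 µM oleic acid challenge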
HTR5A ag ctr – activates human HTR5A in OPRM1-OPRD1 agonist counter-screen. P47898. HTR5A agonist assay, luminescence, cell-based. activation, % at 9.3 µM. hit rate 0.61% among 340,000. AID 504692; in the data active means activation mostly above about 9.5%, no sharp cut-off; inactive means mostly below about 7.6%;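 further: 0% = cells with vehicle only and 100% = reference agonist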
Target sequence (P47898 whole entry, looked up): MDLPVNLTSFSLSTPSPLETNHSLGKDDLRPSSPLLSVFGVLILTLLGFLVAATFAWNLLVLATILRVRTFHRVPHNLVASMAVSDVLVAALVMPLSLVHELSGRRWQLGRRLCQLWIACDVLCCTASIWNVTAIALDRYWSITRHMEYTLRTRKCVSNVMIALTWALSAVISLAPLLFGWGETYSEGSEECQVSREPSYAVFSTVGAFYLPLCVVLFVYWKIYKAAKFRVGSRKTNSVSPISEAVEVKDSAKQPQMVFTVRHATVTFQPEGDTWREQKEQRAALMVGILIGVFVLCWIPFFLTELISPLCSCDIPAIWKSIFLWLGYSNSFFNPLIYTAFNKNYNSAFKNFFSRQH
MOR-DOR ag-1 – OPRM1-OPRD1 heterodimerization agonism | hit rate 0.3% among 340,000 | activation, % at 9.3 µM | AID 504326 | P35372+P41143 | cells, luminescence;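 further: 0% = vehicle-treated cells and 100% = reference agonist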
HTR5A inv ctr – inverse agonist of human HTR5A in OPRM1-OPRD1 counter-screen | P47898 | HTR5A cell line, luminescence, inverse agonism | inhibition, % at 9.3 µM | hit rate 0.083% among 340,000 | AID 504634; in the data active means inhibition mostly above about 23%, no sharp cut-off; inactive means mostly below about 18%;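 further: 0% = cells with DMSO and 100% = no-cell wells with DMSO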
MOR-DOR inv ag-1 – mu-delta opioid heterodimer inverse agonism; AID 504357; inhibition, % at 9.3 µM; cell-based MOR-DOR heterodimer luminescence; hit rate 0.21% among 340,000; P35372+P41143; in the data active means inhibition above about 22%, passing the limit was not always enough;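 further: 0% = cells with DMSO and 100% = wells without cells with DMSO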
MOR-DOR inv ag-2 – inverse agonist of OPRM1-OPRD1 heterodimerization in HTR5A counter-screen; shares compounds with HTR5A inv ctr; U2OS counter-screen cells, complementation luminescence; inhibition, % at 9.3 µM; 190 tested, under 10 active; AID 504912; call rule not given here;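 further: 0% = cells with DMSO and 100% = wells without cells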
HTR5A inv conf – HTR5A (human) inverse agonism, confirmation. shares compounds with HTR5A inv ctr. HTR5A-expressing cells, luminescence. inhibition, % at 9.3 µM. 190 tested, under 10 active. AID 504916; call rule not given here;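 further: 0% = cells with DMSO and 100% = no cells with DMSO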
MOR-DOR ag-2 – counter-screen for HTR5A agonists: OPRM1-OPRD1 heterodimerization agonism; shares compounds with HTR5A ag ctr; U2OS counter-screen cells, complementation luminescence, 3 h; activation, % at 9.3 µM; hit rate 13% among 800; AID 504913
HTR5A ag conf – confirmation of human HTR5A agonists; AID 504915; shares compounds with HTR5A ag ctr; hit rate 17% among 800; HTR5A agonist cell assay, luminescence; activation, % at 9.3 µM; in the data active means activation above about 17%;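 further: 0% = cells with vehicle only and 100% = full reference agonist response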
Starred values were filed as active, the others as inactive; i = inactive; nt = not tested or not shown; ! = not confirmed by another sample. Unless noted, no stated cut-off is given here; in the data, active means activation above about 18%; inactive means the rest.

SMILES	Lipid droplet	HTR5A ag ctr	MOR-DOR ag-1	HTR5A inv ctr	MOR-DOR inv ag-1	MOR-DOR ag-2	HTR5A ag conf	others
Cc1nnc(SC(C)C(=O)N2CCc3ccccc32)s1 (stereo not given)	1	-3	-2	8	10	nt	nt
O=C(CSCc1ccc(Br)cc1)Nc1ccccc1C(=O)N1CCOCC1	5	2	-3	12	16	nt	nt
O=C(CSC1=NCCN1)Nc1cccc(C(F)(F)F)c1	-9	23*	-2	-57	8	24*	5
CCOc1cc(C(=O)OCc2ccc([N+](=O)[O-])cc2)ccc1OCC(=O)N1CCOCC1	nt	17*	0	-43	0	1	1
Cc1ccc(C)c(S(=O)(=O)N/N=C/c2ccc(F)cc2)c1	-9	15*	1	-45	-3	4	7
NC(=O)c1cc([N+](=O)[O-])ccc1NCC1CCCCC1	nt	16*	5	-41	-27	16	7
COc1ccccc1N1CCN(C(=O)c2ccc(Cn3c(=O)[nH]c4ccsc4c3=O)cc2)CC1	7	16*	0	9	1	0	12
COc1cccc(CNC(=O)Cc2ccc(S(=O)(=O)N3CCOCC3)s2)c1	nt	-15	2	38*	-13	nt	nt	MOR-DOR inv ag-2=49*;HTR5A inv conf=-5
Cc1nc(COc2ccc(C(=O)NCc3ccccc3CN3CCCCC3)cc2)cs1	nt	3	-5	8	21	nt	nt
CCCc1cc(=O)n2nc(N3CCC(C(=O)Nc4cccc(C(C)=O)c4)CC3)sc2n1	-9	17*	-2	8	11	18	0
O=CN1CCN(C=O)C(O)C1O (stereo not given)	nt	-4	0	14	-2	nt	nt
COc1ccccc1CNCCS(=O)(=O)NN1CCOCC1	nt	3	-3	-10	16	nt	nt
O=S1(=O)CCN2N=C(C34CC5CC(CC(C5)C3)C4)SC2=N1	4	18*	0	6	-2	1	-2
O=C(CCNC(=O)C1CCN(S(=O)(=O)c2ccc(F)cc2)CC1)NCc1ccccc1	2	-1	-2	25	13	nt	nt
CC1CCCCN1Cc1c(C#N)c2ccccc2n1C (stereo not given)	5	21*	4	-57	-21	3	2
CCOC(=O)C1=C(COC(=O)/C=C/c2ccco2)NC(=O)NC1C (stereo not given)	nt	16*	4	3	-23	4	0
Cc1noc(C)c1C(=O)NNc1ccc(C(C)C)cc1	1	0	-5	5	23	nt	nt
CCn1c(=O)cc(SCC(=O)N2CCN(Cc3ccc4c(c3)OCO4)CC2)c2ccccc21	nt	-1	3	-4	-17	nt	nt
COc1ccc(C(=O)Nc2cccc([N+](=O)[O-])c2)cc1Br	nt	19*	12	-47	-51	8	0
CC(=O)N1CCc2c(sc(NC(=O)C3CC3)c2-c2nc3ccccc3s2)C1	36	16*	-2	-47	11	2	1
CCCn1cc(CN2CCC(Cc3cccc(F)c3)(C(=O)OCC)CC2)c(C)n1	-9	1	-2	-3	9	nt	nt
CS(=O)(=O)c1ccc(NC(=O)C2CCCN(C(=O)c3ccc(Cl)cc3)C2)cc1 (stereo not given)	nt	19*	-2	-47	6	6	4
CCOC(=O)c1sc2ncc([N+](=O)[O-])cc2c1N	-3	5	1	-12	-7	nt	nt
Cc1cc(O)c(C(C)C)cc1C1(c2cc(C(C)C)c(O)cc2C)OC(=O)c2ccccc21	11	20*	13	-5	-65	6	13
O=C1C=CC(=C(c2ccc(O)cc2)c2ccc(O)cc2)C=C1	nt	-15	-5	42*	19	nt	nt	MOR-DOR inv ag-2=i;HTR5A inv conf=-10
SMILES	Lipid droplet	HTR5A ag ctr	MOR-DOR ag-1	HTR5A inv ctr	MOR-DOR inv ag-1	MOR-DOR ag-2	HTR5A ag conf	others
O=C(O)CCn1cc(-c2ccc(F)cc2)nc1-c1ccncc1	nt	3	-1	-2	3	nt	nt
O=S(=O)(c1ccc2c(c1)OCCO2)N1CCN(Cc2ccc3c(c2)OCO3)CC1	-5	-1	-3	-7	16	nt	nt
COc1ccc2[nH]cc(CCNS(=O)(=O)Cc3ccccc3)c2c1	4	22*	-2	-60	9	1	5
CN(CC(=O)Nc1cccc(F)c1)C(=O)C1(c2ccccc2)CC1	nt	14*	-3	-7	11	3	-1
N#Cc1ccc(-c2csc(-c3ccno3)n2)cc1	-3	nt	nt	nt	nt	nt	nt
CCCCCCCCCCOC(=O)Cn1c(COc2ccccc2)[n+](C)c2ccccc21	-112	15*	10	-60	-55	15	10
CCNC(=S)NCCN1CCOCC1	8	-1	1	2	-8	nt	nt
COc1ccc(NC(=O)CSc2nnc(Cc3cccn3C)n2-c2ccc(C)cc2)cc1OC	nt	15*	-2	-49	9	3	3
CC(C)C[C@@H](NC(=O)C1CCC(CNC(=O)[C@@H]2CCCN2C(=O)OC(C)(C)C)CC1)C(=O)O (stereo not given in full)	0	2	-4	-8	19	nt	nt
CC1(C)Cc2c(C#N)c(SCCC#N)nc(N3CCOCC3)c2CS1	-1	15*	0	-8	1	1	3
Cc1cccc(CSCCNC(=O)COc2ccc(Cl)cc2)c1	-2	14*	3	2	-21	-6	-4
COc1ccc(C(CCN2CCCC(C)C2)c2c(OC)cc(OC)c3c(-c4ccccc4)cc(=O)oc23)cc1 (stereo not given)	0	23*	-1	-66	7	-1	-5
O=C(NCC1CCCO1)c1ccc(Oc2ccc([N+](=O)[O-])cc2Cl)cc1 (stereo not given)	-25	17*	3	-49	-25	-4	-8
COc1cc(C(=O)O/N=C(\N)Cc2ccc([N+](=O)[O-])cc2)cc(OC)c1OC	-6	nt	nt	nt	nt	nt	nt
CC(=O)NC(=S)Nc1ccc(NC(=O)COc2ccc(Cl)cc2Cl)cc1	nt	27*	8	-33	-52	0	-3
